Screens as filed in PubChem BioAssay.
Compounds with a hit are over-represented: about 2% of the library has one in this group of screens.
Apaf-1 inh = blocks human Apaf-1 apoptosome activity. reconstituted apoptosome caspase-3 activity, DEVD-Rh110 fluorescence. O14727. 330,000 compounds, 0.71% hits. inhibition, % at 20 µM; active = inhibition of at least 40% at 20 µM;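 note: plate controls were DMSO wells for no effect and DEVD-CHO caspase inhibitor wells for full effect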
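System: Apoptosome proteins | Medium: Hepes pH 7.5 with detergent and BSA | Also added: Cytochrome c trigger plus (Z-DEVD)2-Rh110 caspase-3 substrate | Incubation: 30 min compound preincubation, 50 min activation, room temperature | Detection: Rhodamine 110 fluorescence at Ex 480/Em 540 nm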
PAD4 FP inh = inhibitors of human PAD4. inhibition, % at 6.36 µM. recombinant PAD4, RCA probe fluorescence polarization. 330,000 compounds, 0.41% hits. AID 485272;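 active = percent inhibition above a cutoff equal to the mean of all tested compounds plus 3 SD, cut at about 15% in these data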;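 note: 0% = PAD4 with RCA probe and DMSO and 100% = probe without PAD4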
GSTO1 inh = blocks human GSTO1 in RBBP9 counter-screen; P78417; recombinant GSTO1, activity-based probe fluorescence polarization; 300,000 compounds, 1.1% hits; inhibition, % at 5.96 µM;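 active = inhibition above the campaign mean inhibition plus 3 SD, cut at about 35% in these data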;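 note: 0% = GSTO1-1 with DMSO and 100% = wells lacking GSTO1-1 enzyme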
Target sequence (P78417 whole entry, looked up): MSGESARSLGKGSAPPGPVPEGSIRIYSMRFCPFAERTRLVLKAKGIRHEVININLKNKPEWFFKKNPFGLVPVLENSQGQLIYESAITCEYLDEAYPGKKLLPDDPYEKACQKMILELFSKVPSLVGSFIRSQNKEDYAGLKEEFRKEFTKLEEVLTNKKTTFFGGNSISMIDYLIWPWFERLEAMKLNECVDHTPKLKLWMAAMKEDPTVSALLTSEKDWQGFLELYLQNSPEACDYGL
PP5 inh = inhibitors of human protein phosphatase 5 (PP5); purified PP5c, OMFP substrate fluorescence; inhibition, % at 6.7 µM; 320,000 compounds, 0.18% hits; AID 1987;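 active = inhibition above the campaign's mean inhibition across all tested compounds plus 3 SD, cut at about 9.5% in these data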;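 note: 0% = DMSO only and 100% = 100 µM cantharidin control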
Fh CTSL1 inh = cathepsin L1 inhibition, PFM18AAP counter-screen; recombinant F. hepatica cathepsin L1, Z-Leu-Arg-MCA fluorescence; inhibition, % at 5.96 µM; 300,000 compounds, 0.49% hits; AID 1906;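 active = inhibition above the mean of all tested compounds plus 3 SD, set per screening campaign, cut at about 17% in these data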;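 note: 0% = plate median of test compound wells and 100% = 1 µM Z-Phe-Ala-diazomethylketone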
UCH37 DUB inh = blocks the human deubiquitinase UCH37; Q9Y5K5; purified proteasome/UCH37, Ub-AMC cleavage fluorescence; inhibition, % (no concentration beside the values); 330,000 compounds, 0.33% hits; AID 588478;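 active = mean inhibition over replicate wells above about 20%, limit read from the data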;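 note: 0% = compound-free wells with enzyme and 100% = wells lacking proteasome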
Target sequence (Q9Y5K5 whole entry, looked up): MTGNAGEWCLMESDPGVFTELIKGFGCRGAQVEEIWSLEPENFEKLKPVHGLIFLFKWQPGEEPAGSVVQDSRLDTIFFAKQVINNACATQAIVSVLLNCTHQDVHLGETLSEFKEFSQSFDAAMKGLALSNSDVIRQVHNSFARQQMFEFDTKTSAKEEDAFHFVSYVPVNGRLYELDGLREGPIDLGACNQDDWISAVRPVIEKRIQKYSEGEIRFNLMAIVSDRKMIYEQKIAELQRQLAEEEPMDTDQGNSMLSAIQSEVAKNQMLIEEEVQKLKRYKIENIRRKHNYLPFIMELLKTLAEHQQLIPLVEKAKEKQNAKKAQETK
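System: Proteasome-associated human UCH37 deubiquitinase; Input: 0.15 nM proteasome in added enzyme buffer; Also added: Ub-AMC substrate from 1 µM stock; Incubation: 30 min compound-proteasome preincubation then 25 min substrate reaction, room temperature; Detection: fluorescence, ex 355 nm, em 460 nm; Read-out: % inhibition of Ub-AMC cleavage fluorescence; Benchmarks: no-proteasome and no-compound wells.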
Active calls of the source: *; x = no result given; ! = not active in a repeat.

SMILES	Apaf-1 inh	PAD4 FP inh	GSTO1 inh	PP5 inh	Fh CTSL1 inh	UCH37 DUB inh
N#CCCN(C(=O)CCl)c1cccc(Cl)c1	-7	3	87*	0	2	0
COc1ccc(C(=O)c2no[n+]([O-])c2C(=O)c2ccc(OC)cc2)cc1	15	-8	32	1	18*	8
CCc1nnc(NC(=O)CSc2ccc(-c3ccco3)nn2)s1	-1	1	36*	-1	-1	4
CSc1ccc(/C=N\Nc2nncn2N)cc1	-1	42*	14	1	2	x
NCCCS(=O)(=O)O	-4	4	1	2	19*!	5
N#CC1=C(N)C(C#N)(C#N)[C@H](c2ccncc2)[C@H]2CN(C(=O)OCc3ccccc3)CC=C12	3	-1	17	6	19*	-33
CC(C)(C)N1C(=O)[C@H]2[C@@H](c3ccc(Br)cc3)N3C(=O)N(c4ccccc4)C(=O)[C@@]3(Cc3ccccc3)[C@H]2C1=O	2	-1	2	4	0	27*
NC(=S)N/N=C/c1c[nH]c2ccc(OCc3ccccc3)cc12	16	2	-3	4	55*	x
COc1ccc(C(=O)/C=C/c2ccccc2)c(O)c1	2	3	-2	5	22*	7
COc1ccc(NC(=O)C2Cc3ccccc3OC2=NO)cc1 (configuration not stated)	x	x	x	x	x	-2
CCC1CCCC1=NNC(=O)c1ccc(Cl)cc1 (configuration not stated)	x	x	x	x	x	0
C=Cc1ccc(N=Cc2c(O)ccc3ccccc23)cc1	19	-14	30	3	-3	5
CN(C)C=Nc1nc(-c2ccc3c(c2)OCO3)cs1	x	x	x	x	x	26*
Cc1nc2ccccc2n1/N=C/c1ccc([N+](=O)[O-])o1	-18	-6	37*	-1	6	x
Cc1ccc(NC2=CC(=NS(=O)(=O)c3cccs3)c3ccccc3C2=O)cc1	x	x	x	x	x	22*
CC1(C)c2ccccc2N2CC(=O)NC21/C=C/c1ccco1 (configuration not stated)	0	-12	3	1	0	-4
COc1ccc(NC(=O)c2ccc([N+](=O)[O-])s2)c([N+](=O)[O-])c1	-25	-1	55*	0	5	5
CCOC(=O)Cc1csc(N/N=C\c2ccc(N(C)C)cc2)n1	16	-3	-1	-2	19*	x
O=c1[nH]nc(CNc2ccc(C(F)(F)F)cc2)c2ccccc12	0	1	-42	5	1	-2
CCCCn1cnc2c(c(-c3ccccc3)c(-c3ccccc3)n2Cc2ccco2)c1=N	22	0	-5	1	1	2
Fc1ccc(C2Nc3cccc4cccc(c34)N2)cc1	22	-2	37*	0	0	x
CCOCCOc1cc(NCc2ccccc2)c2ncn(C(C)C)c2c1	x	x	x	x	x	1
O=C1N/C(=N/N=Cc2ccc(O)cc2)SC1Cc1ccccc1 (configuration not stated)	x	x	x	x	x	4
CC(=O)Nc1ccc(C(=O)NC(C)c2ccc(-n3ccnc3)cc2)cc1 (configuration not stated)	8	2	3	1	3	4
O=C1C(Cl)=C(N2CCOCC2)C(=O)N1c1ccccc1F	-10	-2	12	2	30*	5
SMILES	Apaf-1 inh	PAD4 FP inh	GSTO1 inh	PP5 inh	Fh CTSL1 inh	UCH37 DUB inh
O=C1CCN(CCc2ccccc2)CCN1[C@H](CSc1ccc(Br)cc1)c1ccccc1	19	-1	-3	1	-1	-3
N#Cc1c(NC(=O)c2ccccc2Cl)n(Cc2ccccc2)c2nc3ccccc3nc12	x	-6	47*	6	2	x
Cc1ccc(C(=O)Nc2cccc(N(C)S(C)(=O)=O)c2)cc1S(=O)(=O)Nc1ccccc1	7	-3	0	4	19*	3
COc1ccc(C=Nn2c(-c3n[nH]c4c3CCC4)n[nH]c2=S)cc1OC	x	x	x	x	x	3
O=C(CCl)N(C/C=C/c1ccccc1)c1ccc2c(c1)OCCO2	16	-1	93*	4	10	0
CCCCNC(=S)N(C)N=Cc1ccc(OCC(=O)Nc2ccc(OC)cc2)c(OC)c1	x	x	x	x	x	6
O=C(NCC(c1cccs1)N1CCOCC1)c1ccccc1NS(=O)(=O)c1ccc(Cl)c([N+](=O)[O-])c1 (configuration not stated)	13	-2	50*	5	-2	0
Cc1ccc(-n2nc(C)c(C=NNC(=O)c3cccnc3)c2Cl)cc1	x	x	x	x	x	-1
Cc1ccc(OCC(=O)NN=Cc2cn(C)c3ccccc23)c([N+](=O)[O-])c1	x	x	x	x	x	3
NC(=S)N/N=C1\CCSc2ccc(Cl)cc21	-7	1	5	1	26*	x
O=C(COc1ccccc1Cc1ccccc1)NCCCN1CCOCC1	-3	-2	15	-1	20*	-2
CC(NC(=O)C(=O)N1CCOCC1)C(c1cccs1)N1CCN(c2ccc(F)cc2)CC1 (configuration not stated)	-2	0	0	1	26*	2
COc1ccc(-c2ncnc(C(F)(F)F)c2-c2csc(C)n2)c(O)c1	-22	0	-13	-3	18*	6
CC1=CC(=NNC(=O)c2ccccc2)CC1	x	x	x	x	x	-1
COc1ccc(C(=O)C2CCN(CC(=O)NCc3ccccc3)CC2)cc1	10	4	8	2	-2	1
COc1cc(/C=N/NC(=O)CNC(=O)c2ccco2)ccc1O	10	2	-4	2	28*	x
Cc1cc(NC(=O)CCC(=O)N(c2cccnc2)C(C(=O)NC2CCCC2)c2ccccc2F)no1 (configuration not stated)	-6	1	2	0	-21	2
CC(C)N1CCc2c(sc(NC(=O)c3cc(-c4cccs4)nc4ccccc34)c2C(N)=O)C1	61*	-6	1	5	4	x
COc1ccc(C=NNC(=O)c2cc(C)on2)c2ccccc12	x	x	x	x	x	1
CC(=O)C(=NNc1cccc(Cl)c1)Sc1nnc(-c2ccccc2)n1-c1ccccc1	x	x	x	x	x	3
Fc1ccc(COc2ccc(Cl)cc2C=NNc2nc(N3CCCC3)nc(N3CCCC3)n2)cc1	x	x	x	x	x	4
O=C(NC1CCCC1)C(c1ccc(F)cc1)N(Cc1ccc(Cl)cc1)C(=O)CCl (configuration not stated)	9	-2	18	-2	41*	0
Cc1ccc(-c2nnc(SCC(=O)NN=Cc3ccc(C)s3)n2-c2ccccc2)cc1	x	x	x	x	x	1
CC1CCCCC1NC(=O)NC(=O)CCl (configuration not stated)	-1	2	94*	3	7	4
Cc1ccccc1CS(=O)(=O)c1nnc([C@H](Cc2ccccc2)NC(=O)OC(C)(C)C)o1	-5	4	6	2	29*	1
Cc1nc(N)sc1C(=O)NN=Cc1ccc([N+](=O)[O-])cc1	x	x	x	x	x	4
CCC[C@H](CN[C@@H](CNC)[C@H](C)CC)NCCc1cc(C(F)(F)F)cc(C(F)(F)F)c1	12	2	21	2	0	4
CC(=NNS(=O)(=O)c1ccc(C)c([N+](=O)[O-])c1)c1cc2ccccc2o1	x	x	x	x	x	7
